How the values were obtained:
Assay type in all cases: functional, cell-based
[1] = tested on: P388; assay: Cytotoxicity against mouse P388 cells after 4 days; settings: P388, 96 h
Outline: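 Murine leukaemia cells seeded at 1 × 10⁴/well in MEM with 10% FCS containing the compound at different concentrations. Incubated 4 days at 37 °C under 10% CO₂ and 98% humidity, with drug-free controls counted daily to confirm exponential growth. Inhibition judged by inverted microscopy against controls, with no staining.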

[2] = tested on: A549; assay: Cytotoxicity against human A549 cells after 4 days; settings: A549, 96 h
Outline: (§1)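 Cells seeded at 2 × 10⁴/well in MEM with 10% FCS containing the compound at different concentrations. Incubated 4 days at 37 °C under 10% CO₂ and 98% humidity. Drug-free control wells were counted daily to confirm exponential growth. Read-out was crystal violet staining, then inhibition estimated by comparison with controls.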

[3] = tested on: HT-29; assay: Cytotoxicity against human HT29 cells after 4 days; settings: HT-29, 96 h; outline: as §1
[4] = Cytotoxicity against human MEL28 cells after 4 days; settings: SK-MEL-28, 96 h; outline: as §1

Structure (SMILES)	IC50 [1] [µM]	IC50 [2] [µM]	IC50 [3] [µM]	IC50 [4] [µM]
COC(=O)[C@@H]1C(C(=O)Nc2cc(OC)c(OC)c(OC)c2)=Cc2cc3c(cc2[C@H]1c1cc(OC)c(OC)c(OC)c1)OCO3	1.7	1.7	1.7	
COC(=O)[C@@H]1C(/C=N/O)=Cc2cc3c(cc2[C@H]1c1cc(OC)c(OC)c(OC)c1)OCO3				2.3
COc1cc([C@H]2C3=C(Cc4cc5c(cc42)OCO5)C(O)OC3=O)cc(OC)c1OC (stereo partly drawn)	1.2	1.2	1.2	
COc1cc(-c2c3c(cc4cc5c(cc24)OCO5)C(=O)N(CCO)C3=O)cc(OC)c1OC	2.2	2.2	2.2	
COC(=O)[C@@H]1C(C(=O)Nc2ccccc2)=Cc2cc3c(cc2[C@H]1c1cc(OC)c(OC)c(OC)c1)OCO3	1.9	1.9	1.9	
COc1cc([C@@H]2c3cc4c(cc3[C@H](O)[C@H]3COC(=O)[C@H]23)OCO4)cc(OC)c1OC [PODOFILOX]			0.012	
COC(=O)C1=Cc2cc3c(cc2[C@@H](c2cc(OC)c(OC)c(OC)c2)[C@@H]1C(=O)OC)OCO3	5.1	5.1	5.1	5.1
COc1cc([C@@H]2c3cc4c(cc3C=C(C=O)[C@H]2CO)OCO4)cc(OC)c1OC				0.25
COC(=O)[C@@H]1C(C(=O)Nc2ccc(C)cc2)=Cc2cc3c(cc2[C@H]1c1cc(OC)c(OC)c(OC)c1)OCO3	1.9	1.9	1.9	1.9
CCCCCCNC(=O)C1=Cc2cc3c(cc2[C@@H](c2cc(OC)c(OC)c(OC)c2)[C@@H]1C(=O)OC)OCO3	1.9	1.9	1.9	
CCCCCCNC(=O)c1cc2cc3c(cc2c(-c2cc(OC)c(OC)c(OC)c2)c1C(=O)NCCCCCC)OCO3	2	2	2	
COC(=O)[C@@H]1C(C(=O)OC(C)=O)=Cc2cc3c(cc2[C@H]1c1cc(OC)c(OC)c(OC)c1)OCO3	10	10	10	10
COC(=O)[C@@H]1C(C(=O)O)=Cc2cc3c(cc2[C@H]1c1cc(OC)c(OC)c(OC)c1)OCO3	> 20	> 20	> 20	> 20
COc1cc([C@@H]2c3cc4c(cc3C=C3C(=O)OC[C@H]32)OCO4)cc(OC)c1OC	> 20	> 20	> 20	> 20
COc1cc([C@@H]2c3cc4c(cc3C=C3C(=O)OC(=O)[C@H]32)OCO4)cc(OC)c1OC	12	12	12	12
COC(=O)[C@@H]1C(C#N)=Cc2cc3c(cc2[C@H]1c1cc(OC)c(OC)c(OC)c1)OCO3		2.4	2.4	2.4
COC(=O)[C@@H]1C(C=O)=Cc2cc3c(cc2[C@H]1c1cc(OC)c(OC)c(OC)c1)OCO3 [PODOPHYLLIC ALDEHYDE]				0.23
COc1cc([C@@H]2c3cc4c(cc3C=C(C(=O)O)[C@H]2C(=O)O)OCO4)cc(OC)c1OC	> 20	> 20	> 20	> 20

— ChEMBL document CHEMBL1146355, “Synthesis and cytotoxic evaluation of C-9 oxidized podophyllotoxin derivatives” (Bioorg Med Chem, 2007)
